Assay [1] has as its system Mus musculus. The assay is described as follows: In vivo hypoglycemic activity expressed as percent glucose normalization in db/db mice at 1 mg/Kg. The assay is classed as functional.
Assay [2] relates to Mus musculus. The assay is described as follows: In vivo hypoglycemic activity expressed as percent glucose normalization in db/db mice at 0.1 mg/Kg. Type of assay: functional.
For assay [3], the system named is Mus musculus. The experiment in a line: In vivo hypoglycemic activity expressed as percent glucose normalization in db/db mice at 0.05 mg/Kg; Inactive. Type of assay: functional, organism-based.
Assay [4] has as its system Mus musculus. The experiment in a line: In vivo hypoglycemic activity expressed as percent glucose normalization in db/db mice at 0.01 mg/Kg. The assay is classed as functional.
For assay [5], the system named is Mus musculus. The experiment in a line: In vivo hypoglycemic activity expressed as percent glucose normalization in ob/ob mice at 1 mg/Kg. Type of assay: functional. The gist of the method:
(§1)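 ob/ob mice received oral gavage once daily for 4 days in 0.25% (w/v) methylcellulose in water. Retro-orbital blood was taken before treatment and 24 h after the fourth dose. Glucose was measured by the hexokinase UV method. Results are % glucose normalization relative to vehicle (0%) and englitazone 100 mg/kg (100%), with significance at p<0.05.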

Assay [6] has as its system Mus musculus. The experiment in a line: In vivo hypoglycemic activity expressed as percent glucose normalization in ob/ob mice at 0.01 mg/Kg. Type of assay: functional. The gist of the method:
as §1

The test system of assay [7] is Mus musculus. The assay is described as follows: In vivo hypoglycemic activity expressed as percent glucose normalization in ob/ob mice at 0.1 mg/Kg. The assay is classed as functional. The method in brief:
as §1

For assay [8], the system named is Mus musculus. The assay is described as follows: In vivo hypoglycemic activity expressed as percent glucose normalization in db/db mice at 0.05 mg/Kg. Type of assay: functional.
In assay [9] the test system is Mus musculus. The assay is described as follows: In vivo hypoglycemic activity expressed as percent glucose normalization in db/db mice at 0.25 mg/Kg. The assay is classed as functional.
Assay [10] concerns Mus musculus. The assay is described as follows: In vivo hypoglycemic activity expressed as percent glucose normalization in db/db mice at 0.5 mg/Kg. The assay is classed as functional.
Assay [11] deals with Mus musculus. The assay is described as follows: In vivo hypoglycemic activity expressed as percent glucose normalization in db/db mice at 5 mg/Kg. Type of assay: functional.
Assay [12] relates to Mus musculus. The assay is described as follows: In vivo hypoglycemic activity expressed as percent glucose normalization in ob/ob mice at 0.01 mg/Kg; Inactive. The assay is classed as functional, organism-based. The method in brief: as §1
Assay [13] deals with Mus musculus. The assay is described as follows: In vivo hypoglycemic activity expressed as percent glucose normalization in db/db mice at 0.1 mg/Kg; Inactive. The assay is classed as functional, organism-based.
Assay [14] has as its system Mus musculus. The experiment in a line: In vivo hypoglycemic activity expressed as percent glucose normalization in db/db mice at 5 mg/Kg; Not tested. The assay is classed as functional.
Assay [15] has as its system Mus musculus. The experiment in a line: In vivo hypoglycemic activity expressed as percent glucose normalization in db/db mice at 2.5 mg/Kg. The assay is classed as functional.

Calls of active or inactive are those of the source. No cut-off for these calls is given here.

For the compound `CCOC(Cc1ccc2oc(Cc3nc(-c4ccc(OC)cc4)oc3C)cc2c1)C(=O)O` (stereo not drawn), the Glucose normalisation in the assay with Mus musculus [1] is reported as 100%; in the assay on Mus musculus [2], 100%; in the assay with Mus musculus [4] it was 46%. Moreover, the Glucose normalisation entry with Mus musculus [3] is “inactive”.

In the case of `Cc1oc(-c2ccc(Cl)cc2)nc1Cc1cc2cc(CC3SC(=O)NC3=O)ccc2o1` (stereo not drawn), the Glucose normalisation with Mus musculus [5] was found to be 100%; in the assay with Mus musculus [6], 0%; in the assay on Mus musculus [7] it was 100%.

As to `CCOC(Cc1ccc2oc(Cc3nc(-c4cccs4)oc3C)cc2c1)C(=O)O` (stereo not drawn), the Glucose normalisation in the assay on Mus musculus [1] turned out to be 100%; with Mus musculus [8], 100%; in the assay on Mus musculus [2], 100%; with Mus musculus [4] it was 98%.

Regarding `CSC(Cc1ccc2oc(Cc3nc(-c4ccccc4)oc3C)cc2c1)C(=O)O` (stereo not drawn), the Glucose normalisation in the assay on Mus musculus [9] came out at 16%; in the assay with Mus musculus [10], 100%; with Mus musculus [1], 89%; in the assay on Mus musculus [2] it was 26%.

`Cc1ccccc1-c1nc(Cc2cc3cc(CC4SC(=O)NC4=O)ccc3o2)c(C)o1` (stereo not drawn): the Glucose normalisation with Mus musculus [5] turned out to be 100%; in the assay on Mus musculus [6] it was 11%; in the assay on Mus musculus [7], 91%.

Turning to `CCOC(Cc1ccc2oc(Cc3nc(-c4ccccc4)oc3C)cc2c1)C(=O)O` (stereo not drawn), the Glucose normalisation stood at 100% in the assay on Mus musculus [9]; 97% with Mus musculus [8]; 100% in the assay on Mus musculus [2]; 100% in the assay on Mus musculus [11]; 69% in the assay on Mus musculus [4].

On to `C#CCOC(Cc1ccc2oc(Cc3nc(-c4ccccc4)oc3C)cc2c1)C(=O)O` (stereo not drawn), for which the Glucose normalisation in the assay with Mus musculus [1] is recorded as 74%; in the assay with Mus musculus [11] it was 100%.

On to `Cc1cccc(-c2nc(Cc3cc4cc(CC5SC(=O)NC5=O)ccc4o3)c(C)o2)c1` (stereo not drawn), for which the Glucose normalisation in the assay on Mus musculus [5] amounted to 100%; with Mus musculus [6], 78%; in the assay on Mus musculus [7], 79%.

Take `C=CCOC(Cc1ccc2oc(Cc3nc(-c4ccccc4)oc3C)cc2c1)C(=O)O` (stereo not drawn): the Glucose normalisation with Mus musculus [1] was 85%; with Mus musculus [8], 91%; in the assay with Mus musculus [2] it was 85%; in the assay on Mus musculus [11], 92%; in the assay on Mus musculus [4] it was 27%.

Turning to `Cc1oc(C2CCCCC2)nc1Cc1cc2cc(CC3SC(=O)NC3=O)ccc2o1` (stereo not drawn), the figures for the Glucose normalisation with Mus musculus [5] and in the assay on Mus musculus [7] were 100% and 90%, respectively. Also, in the assay on Mus musculus [12], the Glucose normalisation entry was “inactive”.

Regarding `Cc1oc(-c2ccccc2)nc1Cc1cc2cc(CC(SCc3ccccc3)C(=O)O)ccc2o1` (stereo not drawn), the Glucose normalisation stood at 72% with Mus musculus [9], 93% with Mus musculus [10], 88% in the assay with Mus musculus [1] and 100% in the assay with Mus musculus [11]. The Glucose normalisation result in the assay with Mus musculus [13] is “inactive”.

`CCOC(C(=O)O)c1ccc2oc(Cc3nc(-c4ccccc4)oc3C)cc2c1` (stereo not drawn): in the assay on Mus musculus [14], the Glucose normalisation is 9%.

On to `CCCS[C@H](Cc1ccc2oc(Cc3nc(-c4ccccc4)oc3C)cc2c1)C(=O)O`, for which the figures for the Glucose normalisation in the assay with Mus musculus [10], with Mus musculus [1] and in the assay with Mus musculus [15] were 45%, 56% and 75%, respectively.

For `CCCS[C@@H](Cc1ccc2oc(Cc3nc(-c4ccccc4)oc3C)cc2c1)C(=O)O`, the Glucose normalisation with Mus musculus [10] was determined as 52%; with Mus musculus [1], 91%; in the assay on Mus musculus [15], 69%.

In the case of `CCOC(CCc1ccc2oc(Cc3nc(-c4ccccc4)oc3C)cc2c1)C(=O)O` (stereo not drawn), the Glucose normalisation in the assay on Mus musculus [9] was 13%; in the assay with Mus musculus [10], 75%; in the assay on Mus musculus [1], 90%; with Mus musculus [11], 100%.

Take `Cc1oc(-c2ccccc2)nc1Cc1cc2cc(CC(Sc3ccccc3)C(=O)O)ccc2o1` (stereo not drawn): the Glucose normalisation in the assay on Mus musculus [9] is given as 92%; with Mus musculus [10] it was 100%; in the assay with Mus musculus [1], 90%; in the assay with Mus musculus [2], 86%; in the assay on Mus musculus [11], 70%.

`CCO[C@@H](Cc1ccc2oc(Cc3nc(-c4ccccc4)oc3C)cc2c1)C(=O)O`: the Glucose normalisation in the assay on Mus musculus [2] is 100%; in the assay on Mus musculus [4], 78%.

As to `Cc1oc(-c2cccc(F)c2)nc1Cc1cc2cc(CC3SC(=O)NC3=O)ccc2o1` (stereo not drawn), the Glucose normalisation with Mus musculus [5] is on record as 100%; in the assay with Mus musculus [6] it was 12%; in the assay with Mus musculus [7] it was 88%.

Regarding `CCCOC(Cc1ccc2oc(Cc3nc(-c4ccccc4)oc3C)cc2c1)C(=O)O` (stereo not drawn), the Glucose normalisation in the assay with Mus musculus [1] stood at 100%; in the assay with Mus musculus [8], 76%; in the assay with Mus musculus [2] it was 100%; in the assay on Mus musculus [11] it was 100%; in the assay on Mus musculus [4], 43%.

Regarding `CCOC(Cc1ccc2oc(Cc3nc(-c4ccco4)oc3C)cc2c1)C(=O)O` (stereo not drawn), the Glucose normalisation worked out at 100% in the assay with Mus musculus [1], 100% in the assay on Mus musculus [2] and 63% with Mus musculus [4].

Take `CCCCCCCCSC(Cc1ccc2oc(Cc3nc(-c4ccccc4)oc3C)cc2c1)C(=O)O` (stereo not drawn): the Glucose normalisation in the assay on Mus musculus [9] worked out at 99%; with Mus musculus [10] it was 100%; with Mus musculus [1], 75%; with Mus musculus [2], 14%; in the assay with Mus musculus [11], 96%.

As to `COC(Cc1ccc2oc(Cc3nc(-c4ccccc4)oc3C)cc2c1)C(=O)O` (stereo not drawn), the Glucose normalisation in the assay with Mus musculus [1] is listed as 100%; in the assay on Mus musculus [8], 82%; in the assay on Mus musculus [2] it was 83%; with Mus musculus [11], 94%; in the assay on Mus musculus [4], 44%.

As to `CCSC(Cc1ccc2oc(Cc3nc(-c4ccccc4)oc3C)cc2c1)C(=O)O` (stereo not drawn), the Glucose normalisation is on record as 3% in the assay with Mus musculus [9], 80% with Mus musculus [10], 60% in the assay with Mus musculus [1] and 86% in the assay with Mus musculus [11].

As to `CCO[C@H](Cc1ccc2oc(Cc3nc(-c4ccccc4)oc3C)cc2c1)C(=O)O`, the Glucose normalisation was found to be 74% with Mus musculus [1], 19% in the assay with Mus musculus [2] and 16% with Mus musculus [4].

As for `Cc1oc(-c2ccccc2)nc1Cc1cc2cc(CC3SC(=O)NC3=O)ccc2o1` (stereo not drawn), the Glucose normalisation in the assay with Mus musculus [6] stood at 76%; with Mus musculus [7] it was 93%.

With `Cc1oc(-c2ccccc2)nc1Cc1cc2cc(CC(OCc3ccccc3)C(=O)O)ccc2o1` (stereo not drawn), the figures for the Glucose normalisation in the assay with Mus musculus [8], with Mus musculus [2] and in the assay on Mus musculus [4] were 100%, 100% and 74%, respectively.

Take `Cc1oc(-c2ccccc2)nc1Cc1cc2cc(CC(OCCCO)C(=O)O)ccc2o1` (stereo not drawn): the Glucose normalisation in the assay with Mus musculus [8] is 19%; in the assay on Mus musculus [2] it was 91%.

For the compound `CCCSC(Cc1ccc2oc(Cc3nc(-c4ccccc4)oc3C)cc2c1)C(=O)O` (stereo not drawn), the Glucose normalisation is 39% in the assay on Mus musculus [9], 82% in the assay on Mus musculus [10], 69% with Mus musculus [1] and 94% with Mus musculus [11].
